Laboratory results reported in ChEMBL document CHEMBL4033799, “Stable and Long-Lasting, Novel Bicyclic Peptide Plasma Kallikrein Inhibitors for the Treatment of Diabetic Macular Edema” (J Med Chem, 2018).
The source made the active and inactive calls. The calls are words filed in the database; no cut-off is given here. *1 amine or outer side, *2 acyl side, *3 side chain or, on linkers, in order; H or OH if unused. Where a SMILES comes first, the peptide text is derived from it. Bridges are numbered along the chain shown (N, C = ends). TBMB = c1c(C[*:1])cc(C[*:3])cc1C[*:2]

Assays:
Kallikrein-6 = Kallikrein-6 (Homo sapiens, UniProt Q92876); test: Inhibition of recombinant human C-terminal His-tagged KLK6 isoform 1 (1 to 244 residues) expressed in HEK293 cells using fluorogenic Boc-QARAMC peptide as substrate by fluorescence based assay
In short: (§1)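 Human serine proteases were assayed with substrates and conditions set by each supplier's recommendations. Peptides were first screened at 50 μM. Where inhibition was detected, Ki was determined from activity across peptide concentrations using a tight-binding rate equation.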

Rattus norvegicus [1] = test: Antiinflammatory activity in Sprague-Dawley rat carrageenan-induced paw edema model assessed as inhibition of paw edema AUC (0 to 2 hrs) at 10 to 30 mg/kg, ip pretreated for 15 mins followed by carrageenan challenge; format: functional, organism-based
In short: (§2)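 Male Sprague-Dawley rats received peptide IP (30, 10 or 3 mg/kg), or indomethacin IP at 5 mg/kg, 15 min before subplantar carrageenan. Paw volume was followed over time against a vehicle group.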

Rattus norvegicus [2] = test: Antiinflammatory activity in ip dosed Sprague-Dawley rat carrageenan-induced paw edema model assessed as inhibition of edema pretreated for 15 mins followed by carrageenan challenge measured up to 6 hrs; format: functional, organism-based; in short: as §2
Mus musculus = test: Antidiabetic activity in STZ-induced diabetic C57BL/6J mouse model assessed as reduction in retinal vascular permeability at 100 ug administered 4 times via ivt measured at 8 weeks post diabetes onset relative to control; format: functional
In short: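 Diabetes was induced with STZ in male C57BL/6J mice. Peptide was given as repeated intravitreal injections (4 × 100 μg). Retinal permeability was read as FITC-BSA extravasation 8 weeks after diabetes onset and compared with vehicle-treated diabetic mice. The anti-VEGFR2 antibody DC101 (6.2 μg/eye, single dose) served as positive control.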

Cathepsin G = target: T1, Cathepsin G (Homo sapiens, UniProt P08311); test: Inhibition of recombinant human Cathepsin-G
T1 sequence (P08311 whole entry): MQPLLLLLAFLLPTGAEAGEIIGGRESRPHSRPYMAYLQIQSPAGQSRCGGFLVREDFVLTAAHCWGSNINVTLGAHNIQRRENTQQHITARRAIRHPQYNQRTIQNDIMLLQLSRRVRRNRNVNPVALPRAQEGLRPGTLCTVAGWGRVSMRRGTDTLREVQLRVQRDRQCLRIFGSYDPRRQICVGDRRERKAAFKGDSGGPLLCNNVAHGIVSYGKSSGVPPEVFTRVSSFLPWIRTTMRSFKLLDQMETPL
In short: (§3)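 Panel of human serine proteases. Substrates and assay conditions followed each supplier's recommendations. Peptides were first screened at 50 μM. Where inhibition was detectable, hydrolytic activity was measured across a range of peptide concentrations. Ki was obtained by fitting to the tight-binding inhibitor rate equation.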

Oryctolagus cuniculus = species on record: Oryctolagus cuniculus; test: Inhibition of plasma kallikrein in rabbit plasma using HMWK as substrate assessed as suppression of kaolin-activated protein induced bradykinin release at 2 uM preincubated for 15 mins followed by substrate addition measured after 15 min by ELISA
Coagulation factor X = Coagulation factor X (Homo sapiens, UniProt P00742); test: Inhibition of recombinant human C-terminal 10His-tagged factor Xa (24 to 488 residues) expressed in baculovirus derived insect sf21 cells using fluorogenic Mca-RPKPVE-Nval-WRK(Dnp)-NH2 peptide as substrate by fluorescence based assay; in short: as §1
[3] = target: T2, Complement C1s subcomponent (Homo sapiens, UniProt P09871); test: Inhibition of recombinant human C-terminal 6His-tagged complement component C1s (1 to 688 residues) expressed in mouse NS0 cells using fluorogenic Z-Lys-SBzl peptide as substrate after 5 mins by fluorescence based assay; in short: as §1
T2 sequence (P09871 whole entry): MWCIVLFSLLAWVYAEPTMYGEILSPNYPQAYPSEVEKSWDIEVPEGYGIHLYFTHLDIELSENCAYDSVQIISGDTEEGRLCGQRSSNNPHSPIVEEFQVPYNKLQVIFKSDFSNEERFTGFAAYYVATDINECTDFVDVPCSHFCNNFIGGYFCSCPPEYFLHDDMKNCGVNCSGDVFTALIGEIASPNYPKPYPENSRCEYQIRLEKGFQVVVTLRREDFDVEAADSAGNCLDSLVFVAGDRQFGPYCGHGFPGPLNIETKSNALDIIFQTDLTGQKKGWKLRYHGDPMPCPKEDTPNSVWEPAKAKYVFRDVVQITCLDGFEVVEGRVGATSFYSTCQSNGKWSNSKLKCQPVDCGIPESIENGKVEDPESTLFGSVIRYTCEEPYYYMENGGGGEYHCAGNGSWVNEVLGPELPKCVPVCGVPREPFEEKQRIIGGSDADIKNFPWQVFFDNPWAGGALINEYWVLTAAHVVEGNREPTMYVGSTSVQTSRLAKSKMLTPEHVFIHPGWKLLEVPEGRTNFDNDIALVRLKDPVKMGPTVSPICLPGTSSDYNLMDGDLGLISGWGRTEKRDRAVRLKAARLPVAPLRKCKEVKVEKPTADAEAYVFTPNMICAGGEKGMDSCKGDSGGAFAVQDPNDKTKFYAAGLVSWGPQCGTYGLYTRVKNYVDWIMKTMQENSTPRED

Prothrombin = Prothrombin (Homo sapiens, UniProt P00734); test: Inhibition of recombinant human alpha thrombin using fluorogenic peptide as substrate by fluorescence based assay; in short: as §3
Plasma [4] = test: Drug metabolism in human plasma assessed as deltaLeu6 metabolite formation at 50 uM after 18 hrs by MALDI-TOF analysis; format: ADME, cell-free
In short: (§4)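 Peptide from a 1 mM DMSO stock was diluted to 50 μM in citrated mouse, rat or human plasma and incubated at 37 °C for up to 2 days. Samples taken at time points were quenched in 1:1 acetonitrile/methanol and centrifuged. The supernatant was mixed with ammonium bicarbonate in acetonitrile/water, and parent peptide and metabolites were detected by MALDI-TOF.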

[5] = Half life in rat plasma at 4 uM measured up to 24 hrs by LC-MS/MS analysis; format: ADME, cell-free
In short: (§5)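 Peptide from a 0.16 mM DMSO stock was added to human, rat or mouse plasma (final 4 μM) or to homogenized human vitreous (final 1 μM), with internal standard. Samples were incubated at 37 °C for up to 24 h and extracted with water/acetonitrile/methanol 1:3:3.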

[6] = Inhibition of rabbit plasma kallikrein using fluorogenic H-Pro-Phe-Arg-AMC peptide as substrate preincubated for 15 mins followed by substrate addition measured by fluorescence-based assay; design: species or system Oryctolagus cuniculus; settings: read-out: Ki(app)
In short: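 Assays ran at 25 °C in 50 mM Tris-HCl, 250 mM NaCl, 1.5 μM BSA, pH 7.5. PKal (nominal 1–2 nM) was preincubated 15 min with serially diluted peptide. […] Human PKal was purified from plasma; rat PKal was made in-house or bought; other species were purified in-house from kaolin-activated plasma.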

[7] = Half life in human plasma at 4 uM measured up to 24 hrs by LC-MS/MS analysis; format: ADME, cell-free; in short: as §5
[8] = Half life in mouse plasma at 4 uM measured up to 24 hrs by LC-MS/MS analysis; format: ADME, cell-free; in short: as §5
Plasma [9] = test: Drug metabolism in rat plasma assessed as (5R,8S,11S,14S,17S,20S,23R)-29-[[(2R)-2-acetamido-3-hydroxy-3-oxo-propyl]sulfanylmethyl]-5-amino-14-(3-amino-3-oxo-propyl)-17-(carboxymethyl)-11-(1H-imidazol-5-ylmethyl)-8,20-diisobutyl-6,9,12,15,18,21-hexaoxo-3,25-dithia-7,10,13,16,19,22-hexazabicyclo[25.3.1]hentriaconta-1(31),27,29-triene-23-carboxylic acid metabolite formation at 50 uM after 18 hrs by MALDI-TOF analysis; format: ADME, cell-free; in short: as §4
(UniProt A0A8D1M4K5) = test: Inhibition of pig plasma kallikrein using fluorogenic H-Pro-Phe-Arg-AMC peptide as substrate preincubated for 15 mins followed by substrate addition measured by fluorescence-based assay; design: species or system Sus scrofa; settings: read-out: Ki(app)
Plasma [10] = test: Drug metabolism in human plasma assessed as deltaH7Q6 metabolite formation at 50 uM after 18 hrs by MALDI-TOF analysis; format: ADME, cell-free; in short: as §4
[11] = Half life in human vitreous humor at 1 uM measured up to 24 hrs by LC-MS/MS analysis; format: ADME, tissue-based; in short: as §5
Plasma kallikrein [12] = target: Plasma kallikrein (Rattus norvegicus, UniProt P14272); test: Inhibition of recombinant Sprague-Dawley rat plasma kallikrein using fluorogenic H-Pro-Phe-Arg-AMC peptide as substrate preincubated for 15 mins followed by substrate addition measured by fluorescence-based assay; settings: read-out: Ki(app)
[13] = Plasma clearance in Sprague-Dawley rat at 10 mg/kg, iv administered as infusion over 1 hr measured up to 240 mins post dose by LC-MS/MS analysis; format: ADME, organism-based
In short: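 Groups of 2 male Sprague-Dawley rats; 10 mg/kg infused into the jugular vein over 1 h. Serial blood drawn via tail-vein cannulae at 5–240 min into EDTA tubes and processed to plasma. Plasma assayed by LC-MS/MS against a 16–4000 ng/mL calibration line in control rat plasma.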

Plasma kallikrein [14] = target: Plasma kallikrein (Homo sapiens, UniProt P03952); test: Inhibition of human plasma kallikrein using fluorogenic H-Pro-Phe-Arg-AMC peptide as substrate preincubated for 15 mins followed by substrate addition measured by fluorescence-based assay; settings: read-out: Ki(app)
Plasma [15] = test: Drug metabolism in human plasma assessed as deltaL6H7Q6 metabolite formation at 50 uM after 18 hrs by MALDI-TOF analysis; format: ADME, cell-free; in short: as §4
Plasma [16] = test: Drug metabolism in rat plasma assessed as (5R,8S,11S,14S,17S,20S,23R)-29-[[(2R)-2-acetamido-3-[[(1S)-1-(hydroxymethyl)-2-[[(1S)-2-[(2S)-2-[[(1S)-2-hydroxy-1-methyl-2-oxo-ethyl]carbamoyl]pyrrolidin-1-yl]-1-(1H-indol-3-ylmethyl)-2-oxo-ethyl]amino]-2-oxo-ethyl]amino]-3-oxo-propyl]sulfanylmethyl]-5-amino-14-(3-amino-3-oxo-propyl)-17-(carboxymethyl)-11-(1H-imidazol-5-ylmethyl)-8,20-diisobutyl-6,9,12,15,18,21-hexaoxo-3,25-dithia-7,10,13,16,19,22-hexazabicyclo[25.3.1]hentriaconta-1(31),27,29-triene-23-carboxylic acid metabolite formation at 50 uM after 18 hrs by MALDI-TOF analysis; format: ADME, cell-free; in short: as §4
Plasma [17] = test: Drug metabolism in rat plasma assessed as (5R,8S,11S,14S,17S,20S,23R)-29-[[(2R)-2-acetamido-3-[[(1S)-2-hydroxy-1-(hydroxymethyl)-2-oxo-ethyl]amino]-3-oxo-propyl]sulfanylmethyl]-5-amino-14-(3-amino-3-oxo-propyl)-17-(carboxymethyl)-11-(1H-imidazol-5-ylmethyl)-8,20-diisobutyl-6,9,12,15,18,21-hexaoxo-3,25-dithia-7,10,13,16,19,22-hexazabicyclo[25.3.1]hentriaconta-1(31),27,29-triene-23-carboxylic acid metabolite formation at 50 uM after 18 hrs by MALDI-TOF analysis; format: ADME, cell-free; in short: as §4

In the case of `CC(=O)N[C@H]1CSCc2cc3cc(c2)CSC[C@@H](NC(=O)[C@H](CCCCNC(=N)N)NC(=O)[C@H](Cc2ccc(O)cc2)NC(=O)C2CCN2C(=O)[C@H](Cc2ccccc2)NC(=O)[C@H](CO)NC1=O)C(=O)N[C@@H](C)CN[C@@H](Cc1cnc[nH]1)C(=O)N[C@@H](CCC(N)=O)C(=O)N[C@@H](CC(=O)O)C(=O)N[C@@H](CC(C)C)C(=O)N[C@H](C(=O)O)CSC3` (some centres undefined), the Ki (Kallikrein-6) is reported as > 50 µM, the inhibition (Rattus norvegicus [1]) is reported as “Active” and the inhibition (Rattus norvegicus [2]) is reported as “Dose-dependent effect”. For the same compound, the inhibition (Mus musculus) was “inactive”, the Ki (Cathepsin G) was > 50 µM and the inhibition (Oryctolagus cuniculus) was “inactive”. For the same compound, the Ki (Coagulation factor X) was > 50 µM, the Ki [3] was > 50 µM and the Ki (Prothrombin) was > 50 µM.

With `CC(=O)N[C@H]1CSCc2cc3cc(c2)CSC[C@H](NC(=O)[C@H](CCCNC(=N)N)NC(=O)[C@H](C)NC(=O)[C@@H]2CCCN2C(=O)[C@H](Cc2c[nH]c4ccccc24)NC(=O)[C@H](CO)NC1=O)C(=O)N[C@@H](CC(C)C)C(=O)N[C@@H](Cc1cnc[nH]1)C(=O)N[C@@H](CCC(N)=O)C(=O)N[C@@H](CC(=O)O)C(=O)N[C@@H](CC(C)C)C(=O)N[C@H](C(=O)O)CSC3` (Ac-CSWPARCLHQDLC-OH; linker 1-7-13 via TBMB) the Drug metabolism (Plasma [4]) was “Metabolite_Detected”, the half-life at 4 µM [5] was 2.8 h and the Ki [6] was 0.01 µM. The half-life at 4 µM [7] was 7 h, the half-life at 4 µM [8] was 1.5 h and the Drug metabolism (Plasma [9]) was “Metabolite_Detected”. For the same compound, the Ki ((UniProt A0A8D1M4K5)) was 0.0036 µM, the Drug metabolism (Plasma [10]) was “Metabolite_Detected” and the half-life at 1 µM [11] was > 24 h. It also gave a Ki (Plasma kallikrein [12]) of 0.002 µM, a clearance [13] of 156 mL/min/kg and a Ki (Plasma kallikrein [14]) of 0.00015 µM. The Drug metabolism (Plasma [15]) was “Metabolite_Detected”, the Drug metabolism (Plasma [16]) was “Metabolite_Detected” and the Drug metabolism (Plasma [17]) was “Metabolite_Detected”.
